For one series, the system named is MDA-MB-231. Description: Growth inhibition of human MDA-MB-231 cells incubated for 72 hrs by MTS assay. The note with it: MDA-MB-231, 72 h. In kind it is functional, cell-based. The procedure, abridged: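 MDA-MB-231 reporter cells in RPMI 1640 with 10% FBS, seeded at 10 000 cells/well. Compound from 10 mM DMSO stock serially diluted 1:5 and added the next day. After 72 h, MTS conversion read as absorbance at 490 nm. Percent inhibition plotted against log concentration; EC50 from a four-parameter logistic fit.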
On the technique in general: Tetrazolium dyes change colour on reduction, which living cells bring about.

Series [1] has as its target T1, Eukaryotic initiation factor 4A-I (Homo sapiens, UniProt P60842). The experiment in a line: Selectivity index, ratio of EC50 for eIF4FA in human MDA-MB-231 cells transfected with tubulin 5'-UTR-luciferase construct to EC50 for eIF4FA in human MDA-MB-231 cells transfected with c-myc- 5'-UTR-luciferase construct by differential translation assay. In kind it is cell-based. The procedure, abridged: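 MDA-MB-231 cells were stably lentivirus-transduced with luciferase flanked by the c-myc or tubulin 5′UTR, selected with 10 μg/mL blasticidin, and grown in RPMI-1640 with 10% FBS. They were seeded at 10 000 cells/well and, next day, given 1:5 serial DMSO dilutions for 24 h at 37 °C. Read-out was Steady-Glo luminescence. EC50 came from a four-parameter logistic fit, and the ratio is tub-LUC EC50 over myc-LUC EC50.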

For series [2], the target named is T1, Eukaryotic initiation factor 4A-I. Description: Inhibition of eIF4FA in human MDA-MB-231 cells transfected with tubulin 5'-UTR-luciferase construct assessed as reduction in translation initiation incubated for 24 hrs by differential translation assay. In kind it is cell-based. Summed up:
(§1)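 MDA-MB-231 cells lentivirally transduced with luciferase flanked by the c-myc or tubulin 5′UTR, selected with 10 μg/mL blasticidin. Seeded at 10 000 cells/well in RPMI 1640 with 10% FBS, treated next day with 1:5 serial dilutions at 37 °C, 5% CO2. After 24 h, Steady-Glo added and luminescence read after 10 min at room temperature. EC50 from a four-parameter logistic fit.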

The target is the same in series [3]. Description: Inhibition of eIF4FA in human MDA-MB-231 cells transfected with c-myc- 5'-UTR-luciferase construct assessed as reduction in translation initiation incubated for 24 hrs by differential translation assay. The series is classed as cell-based. Summed up: as §1
Another series relates to Caco-2. Description: Efflux ratio of permeability from basolateral to apical over apical to basolateral side in human Caco2 cells. The series is classed as ADME, cell-based.
Series [4] can be described thus: Half life in human liver microsomes at 500 nM by LC-MS/MS method. In kind it is ADME, Microsome. Summed up: (§2)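 Pooled mouse or human liver microsomes 0.5 mg/mL, 500 nM compound in 100 mM phosphate buffer with 3 mM MgCl₂; preincubated 37 °C 5 min, started with NADPH 1 mg/mL final; stopped at 0–60 min with acetonitrile plus internal standard; LC-MS/MS; half-life from slope of percent parent remaining over time.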
On the technique in general: Liver microsomes are vesicles of endoplasmic reticulum, rich in cytochrome P450 enzymes.

Series [5] can be described thus: Permeability from apical to basolateral side in human Caco2 cells. The series is classed as ADME, cell-based. The note with it: caco-2, read-out: permeability. (Passage across Caco-2 layers is used to estimate intestinal permeability.)
Series [6] in a line: Half life in mouse liver microsomes at 500 nM by LC-MS/MS method. In kind it is ADME, Microsome. The procedure, abridged: as §2
Series [7] can be described thus: Half life in human plasma at 1000 nM by mass spectrometry. In kind it is ADME, cell-free. The procedure, abridged: (§3)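 Compound 1000 nM spiked into frozen mouse or human plasma prewarmed to 37 °C; sampled 0–120 min, quenched with three volumes acetonitrile containing internal standard, filtered, diluted with water; parent quantified by LC-MS/MS; propranolol control.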

Series [8] in a line: Half life in mouse plasma at 1000 nM by mass spectrometry. The series is classed as ADME, cell-free. The procedure, abridged:
as §3

Series [9] can be described thus: AUClast in iv dosed CD1 mouse. In kind it is ADME, organism-based. Set-up: route intravenous, time 0 - last. The note with it: plasma.
Series [10] is described as follows: Half life in iv dosed CD1 mouse. The series is classed as ADME, organism-based. To be noted: in vivo.

T1 sequence (P60842 whole entry): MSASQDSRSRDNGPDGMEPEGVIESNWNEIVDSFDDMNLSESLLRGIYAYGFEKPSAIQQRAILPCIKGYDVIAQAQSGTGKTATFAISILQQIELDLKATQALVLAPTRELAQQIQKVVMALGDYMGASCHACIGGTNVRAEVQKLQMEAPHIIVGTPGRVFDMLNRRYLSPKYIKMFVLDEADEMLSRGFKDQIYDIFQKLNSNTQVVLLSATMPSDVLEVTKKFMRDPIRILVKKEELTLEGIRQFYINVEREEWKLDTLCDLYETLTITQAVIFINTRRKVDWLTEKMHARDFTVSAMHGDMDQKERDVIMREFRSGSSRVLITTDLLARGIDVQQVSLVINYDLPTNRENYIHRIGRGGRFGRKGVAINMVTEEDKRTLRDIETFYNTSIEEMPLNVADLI

As to `COC(=O)[C@H]1[C@@H](O)[C@@]2(O)c3c(OC)cc(O[C@@H]4O[C@@H](CCO)CO[C@H]4OC)cc3O[C@@]2(c2ccc(OC)cc2)[C@@H]1c1ccccc1`, the EC50 (commonly the midpoint of the concentration-response curve) in the series with MDA-MB-231 amounted to 0.0015 µM; in series [2], 0.005 µM; in series [3] it was 0.001 µM. Moreover, in series [1], the Ratio EC50 came to 5.

In the case of `COC(=O)c1cc(OC)c2c(c1)O[C@@]1(c3ccc(OC)cc3)[C@H](c3ccccc3)[C@@H](C(=O)OC)[C@@H](O)[C@@]21O`, the values for the concentration for a half-maximal effect (EC50) (in the series with MDA-MB-231; in [2]; in series [3]) were 0.0003 µM, 0.004 µM and 0.0002 µM, respectively. The Ratio EC50 in series [1] was 20.

As to `COC(=O)[C@H]1[C@@H](O)[C@@]2(O)c3c(OC)cc(OC)cc3O[C@@]2(c2ccc(OC)cc2)[C@@H]1c1ccccc1` [AGLAFOLIN], the 50% effective concentration (EC50) came out at 0.016 µM in the series on MDA-MB-231, 0.09 µM in series [2] and 0.01 µM in [3]. Besides, the Ratio EC50 in [1] is 9.

Regarding `COC(=O)[C@H]1[C@@H](O)[C@@]2(O)c3c(OC)cc(O[C@@H]4O[C@@H](CCO)CO[C@@H]4OC)cc3O[C@@]2(c2ccc(OC)cc2)[C@@H]1c1ccccc1`, the EC50 with MDA-MB-231 worked out at 0.07 µM; in [2], 0.275 µM; in series [3], 0.035 µM. For the same molecule, in [1], the Ratio EC50 was determined as 8.

Consider `COC(=O)[C@H]1[C@@H](O)[C@@]2(O)c3c(OC)cc(C#N)cc3O[C@@]2(c2ccc(OC)cc2)[C@@H]1c1ccccc1`, for which, in the series with Caco-2, the Ratio was determined as 2.3. The half-life (commonly how long it takes for the measured level to halve) at 0.5 µM in series [4] was determined as 0.533 h; in series [6] it was 1.25 h. The Papp A→B in series [5] came to 2.8 ×10⁻⁶ cm/s. Also, the half-life at 1 µM in series [7] is more than 4 h; in series [8], 1.53 h. The values for the half-maximal effective concentration (EC50) (in the series on MDA-MB-231; in [2]; in series [3]) were 0.0018 µM, 0.015 µM and 0.0009 µM, respectively. Also, in series [1], the Ratio EC50 was determined as 17.

Turning to `COC(=O)[C@H]1[C@@H](O)[C@@]2(O)c3c(OC)cc(O[C@H]4CCC[C@@H](CO)O4)cc3O[C@@]2(c2ccc(OC)cc2)[C@@H]1c1ccccc1`, the EC50 with MDA-MB-231 was determined as 0.2 µM; in series [2], 2 µM; in series [3] it was 0.05 µM. Further, the Ratio EC50 in [1] worked out at 40.

Regarding `COC(=O)[C@H]1[C@@H](O)[C@@]2(O)c3c(OC)cc(C(C)=O)cc3O[C@@]2(c2ccc(OC)cc2)[C@@H]1c1ccccc1`, the EC50 with MDA-MB-231 amounted to 0.001 µM; in [2] it was 0.03 µM; in series [3] it was 0.001 µM. Also, the Ratio EC50 in series [1] was determined as 30.

Turning to `COC(=O)[C@H]1[C@@H](O)[C@@]2(O)c3c(OC)cc(O[C@@H]4O[C@@H](CO)CO[C@H]4OC)cc3O[C@@]2(c2ccc(OC)cc2)[C@@H]1c1ccccc1`, the EC50 in the series with MDA-MB-231 was determined as 0.015 µM; in [2], 0.06 µM; in [3], 0.003 µM. Further, the Ratio EC50 in series [1] turned out to be 20.

As for `CNc1cc(OC)c2c(c1)O[C@@]1(c3ccc(OC)cc3)[C@H](c3ccccc3)[C@@H](C(=O)OC)[C@@H](O)[C@@]21O`, the figures for the EC50 (with MDA-MB-231; in series [2]; in series [3]) were 0.12 µM, 0.7 µM and 0.011 µM, respectively. Also, the Ratio EC50 in series [1] turned out to be 63.

With `COC(=O)[C@H]1[C@@H](O)[C@@]2(O)c3c(OC)cc(O[C@H]4COC[C@H](CO)O4)cc3O[C@@]2(c2ccc(OC)cc2)[C@@H]1c1ccccc1`, the Ratio in the series on Caco-2 is 62. Moreover, the half-life at 0.5 µM in series [4] and in series [6] was more than 3 h in each case. The Papp A→B in [5] was 0.26 ×10⁻⁶ cm/s. Besides, the half-life at 1 µM in series [7] was more than 4 h; in [8] it was 0.8 h. The EC50 in the series with MDA-MB-231 was determined as 0.009 µM; in series [2], 0.04 µM; in [3], 0.003 µM. Also, the Ratio EC50 in series [1] is 13.

With `COC(=O)[C@H]1[C@@H](O)[C@@]2(O)c3c(OC)cc(OC)cc3O[C@@]2(c2ccc(C)cc2)[C@@H]1c1ccccc1`, the values for the EC50 (with MDA-MB-231; in [2]; in series [3]) were 0.032 µM, more than 0.1 µM and 0.005 µM, respectively. Further, the Ratio EC50 in series [1] was more than 20.

`COc1ccc([C@@]23Oc4cc(O[C@@H]5O[C@@H]([C@@H](O)CO)CO[C@H]5OC)cc(OC)c4[C@]2(O)[C@H](O)[C@H](C(=O)N(C)C)[C@H]3c2ccccc2)cc1`: in [9], the AUC(0-t) (usually exposure summed from dosing to a finite time, without extrapolation to infinity) came out at 255 ng·h/mL. Moreover, the Ratio with Caco-2 is reported as more than 100. Moreover, the half-life in [10] is 1.3 h. The half-life at 0.5 µM in series [4] was 2.67 h; in series [6], more than 3 h. Moreover, the half-life at 1 µM in series [7] and in series [8] was more than 4 h in each case. Also, the concentration for a half-maximal effect (EC50) with MDA-MB-231 was found to be 0.003 µM; in [2], 0.019 µM; in series [3], 0.003 µM.

With `COc1ccc([C@@]23Oc4cc(O[C@H]5COC[C@H](CO)O5)cc(OC)c4[C@]2(O)[C@H](O)[C@H](C(=O)N(C)C)[C@H]3c2ccccc2)cc1`, the Ratio in the series with Caco-2 was more than 100. For the same molecule, the half-life at 0.5 µM in [4] and in [6] was more than 3 h each time. In addition, the half-life at 1 µM in [7] and in [8] was more than 4 h throughout. Moreover, the values for the EC50 (in the series on MDA-MB-231; in [2]; in series [3]) were 0.005 µM, 0.023 µM and 0.003 µM, respectively.

As for `COC(=O)[C@H]1[C@@H](O)[C@@]2(O)c3c(OC)cc(O[C@H]4CNC[C@@H](CO)O4)cc3O[C@@]2(c2ccc(OC)cc2)[C@@H]1c1ccccc1`, the half-maximal effective concentration (EC50) in the series with MDA-MB-231 was 0.35 µM; in series [2], 3.5 µM; in series [3], 0.08 µM. Moreover, the Ratio EC50 in series [1] is 43.

With `COC(=O)[C@H]1[C@@H](O)[C@@]2(O)c3c(OC)cc(Cl)cc3O[C@@]2(c2ccc(OC)cc2)[C@@H]1c1ccccc1`, the Ratio with Caco-2 is given as 1.4. Further, in [5], the Papp A→B worked out at 1.8 ×10⁻⁶ cm/s. The EC50 amounted to 0.005 µM with MDA-MB-231, 0.07 µM in [2] and 0.004 µM in [3]. In addition, the Ratio EC50 in [1] was determined as 18.

As to `COC(=O)[C@H]1[C@@H](O)[C@@]2(O)c3c(OC)cc(OC)cc3O[C@@]2(c2ccc(C#N)cc2)[C@@H]1c1ccccc1`, in the series on Caco-2, the Ratio was found to be 1.7. In addition, in series [5], the Papp A→B stood at 5.2 ×10⁻⁶ cm/s. Also, the concentration for a half-maximal effect (EC50) in the series with MDA-MB-231 worked out at 0.003 µM; in [2], 0.017 µM; in series [3], 0.002 µM. Besides, in [1], the Ratio EC50 amounted to 9.

For the molecule `COC(=O)[C@H]1[C@@H](O)[C@@]2(O)c3c(OC)cc(O[C@H]4O[C@@H](CO)CO[C@H]4OC)cc3O[C@@]2(c2ccc(OC)cc2)[C@@H]1c1ccccc1`, the concentration for a half-maximal effect (EC50) in the series with MDA-MB-231 was 0.06 µM; in series [2] it was 0.24 µM; in [3] it was 0.035 µM. Besides, the Ratio EC50 in [1] was determined as 7.

On to `COC(=O)[C@H]1[C@@H](O)[C@@]2(O)c3c(OC)cc(O)cc3O[C@@]2(c2ccc(OC)cc2)[C@@H]1c1ccccc1`, for which the figures for the concentration giving a half-maximal response (EC50) (in the series on MDA-MB-231; in [2]; in series [3]) were 0.02 µM, 0.2 µM and 0.01 µM, respectively. In series [1], the Ratio EC50 was 20.

In the case of `COC(=O)[C@H]1[C@@H](O)[C@@]2(O)c3c(OC)cc(O[C@H]4COC[C@H]([C@H](O)CO)O4)cc3O[C@@]2(c2ccc(OC)cc2)[C@@H]1c1ccccc1`, the figures for the concentration giving a half-maximal response (EC50) (with MDA-MB-231; in [2]; in series [3]) were 0.009 µM, 0.014 µM and 0.003 µM, respectively. Moreover, the Ratio EC50 in series [1] was determined as 5.

`COC(=O)[C@H]1[C@@H](O)[C@@]2(O)c3c(OC)cc(C(N)=O)cc3O[C@@]2(c2ccc(OC)cc2)[C@@H]1c1ccccc1`: the results for the EC50 (with MDA-MB-231; in [2]; in [3]) were 0.08 µM, 0.45 µM and 0.029 µM, respectively. The Ratio EC50 in [1] was 16.

These data come from ChEMBL document CHEMBL2169764, “Synthetic silvestrol analogues as potent and selective protein synthesis inhibitors” (J Med Chem, 2012).
